# According to ChEMBL document CHEMBL4265871, “Novel alkylated azoles as potent antifungals” (Eur J Med Chem, 2017):
# System: not listed separately
# Experiment: Selectivity index, ratio of EC50 for toxicity in human A549 cells to MIC100 for antifungal activity against Candida albicans ATCC 10231
# Type: cell-based
# Details: read-out: Selectivity Index
# How it was run: (§1)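 Selectivity index is the EC50 against the mammalian line (A549 or BEAS-2B) divided by the MIC against the given fungal strain.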
row,SMILES,selectivity ratio
1,CCCCCC(O)(Cn1cncn1)c1ccccc1F (configuration not stated),9
2,CCCC(O)(Cn1cncn1)c1ccc(Cl)cc1Cl (configuration not stated),130
3,CCCCCC(O)(Cn1cncn1)c1ccc(F)cc1 (configuration not stated),8
4,CCCCCCC(O)(Cn1cncn1)c1ccccc1F (configuration not stated),16

# System: not listed separately
# Experiment: Selectivity index, ratio of […] for toxicity in human A549 cells to MIC50 for antifungal activity against Aspergillus flavus ATCC MYA-3631
# Type: cell-based
# Details: read-out: Selectivity Index
row,SMILES,selectivity ratio
1,CCCCCC(O)(Cn1cncn1)c1ccccc1F (configuration not stated),5
2,CCCC(O)(Cn1cncn1)c1ccc(Cl)cc1Cl (configuration not stated),2
3,CCCCCC(O)(Cn1cncn1)c1ccc(F)cc1 (configuration not stated),1
4,CCCCCCC(O)(Cn1cncn1)c1ccccc1F (configuration not stated),1 to 2

# System: Candida albicans
# Experiment: Antifungal activity against ITC and FLC-resistant Candida albicans ATCC 1237 incubated for 48 hrs by modified CLSI M27-A3 protocol based method
# Type: functional
# Details: ATCC 1237, 48 h
# How it was run: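 Because these Candida strains show trailing growth, MIC-2 was read, meaning 50% growth inhibition. Caspofungin and voriconazole were tested here; other controls came from earlier work.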
row,SMILES,MIC50
1,CCCCCC(O)(Cn1cncn1)c1ccccc1F (configuration not stated),3.5 µM
2,CCCC(O)(Cn1cncn1)c1ccc(Cl)cc1Cl (configuration not stated),26 µM
3,CCCCCC(O)(Cn1cncn1)c1ccc(F)cc1 (configuration not stated),7 µM
4,CCCCCCC(O)(Cn1cncn1)c1ccccc1F (configuration not stated),3.3 µM

# System: Aspergillus terreus
# Experiment: Antifungal activity against Aspergillus terreus ATCC MYA-3633 incubated for 48 hrs by CLSI M38-A2 protocol based method
# Type: functional
# Details: ATCC MYA-3633, 48 h, read-out: MIC100
row,SMILES,MIC
1,CCCCCC(O)(Cn1cncn1)c1ccccc1F (configuration not stated),14.1 µM
2,CCCC(O)(Cn1cncn1)c1ccc(Cl)cc1Cl (configuration not stated),13 µM
3,CCCCCC(O)(Cn1cncn1)c1ccc(F)cc1 (configuration not stated),113 µM
4,CCCCCCC(O)(Cn1cncn1)c1ccccc1F (configuration not stated),13.4 µM

# System: not listed separately
# Experiment: Selectivity index, ratio of […] for toxicity in human BEAS2B cells to MIC50 for antifungal activity against Aspergillus nidulans ATCC 38163
# Type: cell-based
# Details: BEAS-2B cells, read-out: Selectivity Index
row,SMILES,selectivity ratio
1,CCCCCC(O)(Cn1cncn1)c1ccccc1F (configuration not stated),65
2,CCCC(O)(Cn1cncn1)c1ccc(Cl)cc1Cl (configuration not stated),16
3,CCCCCC(O)(Cn1cncn1)c1ccc(F)cc1 (configuration not stated),8
4,CCCCCCC(O)(Cn1cncn1)c1ccccc1F (configuration not stated),65

# System: A549
# Experiment: Toxicity in human A549 cells assessed as cell viability at 15.6 ug/ml incubated for 24 hrs by resazurin dye based assay
# Details: a549, 24 h
row,SMILES,viability
1,CCCC(O)(Cn1cncn1)c1ccc(Cl)cc1Cl (configuration not stated),> 85%

# System: not listed separately
# Experiment: Selectivity index, ratio of EC50 for toxicity in human A549 cells to MIC50 for antifungal activity against Candida glabrata ATCC 2001
# Type: cell-based
# Details: read-out: Selectivity Index
# How it was run: as §1
row,SMILES,selectivity ratio
1,CCCCCC(O)(Cn1cncn1)c1ccccc1F (configuration not stated),38
2,CCCC(O)(Cn1cncn1)c1ccc(Cl)cc1Cl (configuration not stated),8
3,CCCCCC(O)(Cn1cncn1)c1ccc(F)cc1 (configuration not stated),4
4,CCCCCCC(O)(Cn1cncn1)c1ccccc1F (configuration not stated),32

# System: BEAS-2B
# Experiment: Toxicity in human BEAS2B cells assessed as cell viability at 15.6 ug/ml incubated for 24 hrs by resazurin dye based assay
# Details: not given
row,SMILES,viability
1,CCCC(O)(Cn1cncn1)c1ccc(Cl)cc1Cl (configuration not stated),> 85%

# System: Candida albicans
# Experiment: Antifungal activity against ITC and FLC-resistant Candida albicans ATCC MYA-90819 incubated for 48 hrs by modified CLSI M27-A3 protocol based method
# Type: functional
# Details: ATCC MYA-90819, 48 h
row,SMILES,MIC50
1,CCCCCC(O)(Cn1cncn1)c1ccccc1F (configuration not stated),1.7 µM
2,CCCC(O)(Cn1cncn1)c1ccc(Cl)cc1Cl (configuration not stated),13 µM
3,CCCCCC(O)(Cn1cncn1)c1ccc(F)cc1 (configuration not stated),3.5 µM
4,CCCCCCC(O)(Cn1cncn1)c1ccccc1F (configuration not stated),0.82 µM

# System: not listed separately
# Experiment: Hemolytic activity in mouse erythrocytes assessed as hemolysis level at 125 ug/ml incubated for 1 hr at 37 degC
# Type: ADME, cell-based, Erythrocyte
# Details: read-out: Activity
# How it was run: (§2)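 Mouse erythrocytes incubated 1 h at 37 °C with test agents over 1.95 to 125 µg/mL. Percent lysis is read for each concentration.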
row,SMILES,"hemolysis at 1 h, 125 ug/ml"
1,CCCCCC(O)(Cn1cncn1)c1ccccc1F (configuration not stated),20.7%
2,CCCCCCC(O)(Cn1cncn1)c1ccccc1F (configuration not stated),85.6%

# System: not listed separately
# Experiment: Selectivity index, ratio of […] for toxicity in human A549 cells to MIC50 for antifungal activity against Aspergillus terreus ATCC MYA-3633
# Type: cell-based
# Details: read-out: Selectivity Index
row,SMILES,selectivity ratio
1,CCCCCC(O)(Cn1cncn1)c1ccccc1F (configuration not stated),9
2,CCCC(O)(Cn1cncn1)c1ccc(Cl)cc1Cl (configuration not stated),8
3,CCCCCC(O)(Cn1cncn1)c1ccc(F)cc1 (configuration not stated),1
4,CCCCCCC(O)(Cn1cncn1)c1ccccc1F (configuration not stated),8

# System: Candida albicans
# Experiment: Antifungal activity against Candida albicans ATCC 10231 incubated for 48 hrs by modified CLSI M27-A3 protocol based method
# Type: functional
# Details: ATCC 10231, 48 h, read-out: MIC100
# How it was run: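 For C. albicans ATCC 10231, C. krusei ATCC 6258 and C. parapsilosis ATCC 22019, MIC-0 was read, meaning complete growth inhibition. For azole controls, MIC-2 (50% growth inhibition) was reported instead. Caspofungin and voriconazole were tested here; other controls came from earlier work.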
row,SMILES,MIC
1,CCCCCC(O)(Cn1cncn1)c1ccccc1F (configuration not stated),14.1 µM
2,CCCC(O)(Cn1cncn1)c1ccc(Cl)cc1Cl (configuration not stated),0.8 µM
3,CCCCCC(O)(Cn1cncn1)c1ccc(F)cc1 (configuration not stated),14.1 µM
4,CCCCCCC(O)(Cn1cncn1)c1ccccc1F (configuration not stated),6.7 µM

# System: not listed separately
# Experiment: Selectivity index, ratio of EC50 for toxicity in human BEAS2B cells to MIC for antifungal activity against Candida parapsilosis ATCC 22019
# Details: BEAS-2B cells
row,SMILES,selectivity ratio
1,CCCCCC(O)(Cn1cncn1)c1ccccc1F (configuration not stated),261
2,CCCC(O)(Cn1cncn1)c1ccc(Cl)cc1Cl (configuration not stated),1040
3,CCCCCC(O)(Cn1cncn1)c1ccc(F)cc1 (configuration not stated),69
4,CCCCCCC(O)(Cn1cncn1)c1ccccc1F (configuration not stated),261

# System: Aspergillus flavus
# Experiment: Antifungal activity against Aspergillus flavus ATCC MYA-3631 incubated for 48 hrs by CLSI M38-A2 protocol based method
# Type: functional
# Details: ATCC MYA-3631, 48 h, read-out: MIC100
row,SMILES,MIC
1,CCCCCC(O)(Cn1cncn1)c1ccccc1F (configuration not stated),28.1 µM
2,CCCC(O)(Cn1cncn1)c1ccc(Cl)cc1Cl (configuration not stated),52 µM
3,CCCCCC(O)(Cn1cncn1)c1ccc(F)cc1 (configuration not stated),> 113 µM
4,CCCCCCC(O)(Cn1cncn1)c1ccccc1F (configuration not stated),53.5 to 107 µM

# System: not listed separately
# Experiment: Hemolytic activity in mouse erythrocytes assessed as hemolysis level at 15.6 ug/ml incubated for 1 hr at 37 degC
# Type: ADME, cell-based, Erythrocyte
# Details: read-out: Activity
# How it was run: as §2
row,SMILES,"hemolysis at 1 h, 15.6 ug/ml"
1,CCCCCC(O)(Cn1cncn1)c1ccccc1F (configuration not stated),0%
2,CCCCCCC(O)(Cn1cncn1)c1ccccc1F (configuration not stated),0%

# System: not listed separately
# Experiment: Selectivity index, ratio of EC50 for toxicity in human BEAS2B cells to MIC50 for antifungal activity against ITC and FLC-resistant Candida albicans ATCC MYA-90819
# Type: cell-based
# Details: BEAS-2B cells, read-out: Selectivity Index
# How it was run: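 Ratio of the compound's EC50 against BEAS-2B cells to its MIC against the named C. albicans strain. […] For C. albicans strains other than ATCC 10231, trailing growth meant MIC-2 was taken, meaning 50% growth inhibition.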
row,SMILES,selectivity ratio
1,CCCCCC(O)(Cn1cncn1)c1ccccc1F (configuration not stated),65
2,CCCC(O)(Cn1cncn1)c1ccc(Cl)cc1Cl (configuration not stated),8
3,CCCCCC(O)(Cn1cncn1)c1ccc(F)cc1 (configuration not stated),34
4,CCCCCCC(O)(Cn1cncn1)c1ccccc1F (configuration not stated),130

# System: not listed separately
# Experiment: Selectivity index, ratio of EC50 for toxicity in human A549 cells to MIC50 for antifungal activity against ITC and FLC-susceptible Candida albicans ATCC MYA-2310
# Type: cell-based
# Details: read-out: Selectivity Index
# How it was run: as §1
row,SMILES,selectivity ratio
1,CCCCCC(O)(Cn1cncn1)c1ccccc1F (configuration not stated),38
2,CCCC(O)(Cn1cncn1)c1ccc(Cl)cc1Cl (configuration not stated),8
3,CCCCCC(O)(Cn1cncn1)c1ccc(F)cc1 (configuration not stated),8
4,CCCCCCC(O)(Cn1cncn1)c1ccccc1F (configuration not stated),32

# System: not listed separately
# Experiment: Selectivity index, ratio of […] for toxicity in human BEAS2B cells to MIC50 for antifungal activity against Aspergillus terreus ATCC MYA-3633
# Type: cell-based
# Details: BEAS-2B cells, read-out: Selectivity Index
row,SMILES,selectivity ratio
1,CCCCCC(O)(Cn1cncn1)c1ccccc1F (configuration not stated),8
2,CCCC(O)(Cn1cncn1)c1ccc(Cl)cc1Cl (configuration not stated),8
3,CCCCCC(O)(Cn1cncn1)c1ccc(F)cc1 (configuration not stated),1
4,CCCCCCC(O)(Cn1cncn1)c1ccccc1F (configuration not stated),8
